Screening results (PubChem BioAssay)
NPY2 pot ag = potentiates or activates human NPY-Y2 receptor; P49146; cells expressing NPY-Y2, potentiator/agonist read-out; activation, % at 3.6 µM; hit rate 0.45% among 220,000; in the data active means activation above about 27%;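 further: cells stimulated with NPY near EC25 plus isoproterenol at EC100; 0% = vehicle plus submaximal agonist and 100% = vehicle plus saturating agonist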
NPY-Y1 PAM-ag = potentiators or agonists of human neuropeptide Y receptor Y1. hit rate 0.37% among 220,000. NPY-Y1 expressing cells, potentiator/agonist activation. P25929. activation, % at 3.6 µM; in the data active means activation above about 33%, passing the limit was not always enough;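 further: cells stimulated with NPY at EC10 then isoproterenol at EC100; 0% = low agonist plus stimulus and 100% = saturating agonist plus stimulus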
Target sequence (P25929 whole entry, looked up): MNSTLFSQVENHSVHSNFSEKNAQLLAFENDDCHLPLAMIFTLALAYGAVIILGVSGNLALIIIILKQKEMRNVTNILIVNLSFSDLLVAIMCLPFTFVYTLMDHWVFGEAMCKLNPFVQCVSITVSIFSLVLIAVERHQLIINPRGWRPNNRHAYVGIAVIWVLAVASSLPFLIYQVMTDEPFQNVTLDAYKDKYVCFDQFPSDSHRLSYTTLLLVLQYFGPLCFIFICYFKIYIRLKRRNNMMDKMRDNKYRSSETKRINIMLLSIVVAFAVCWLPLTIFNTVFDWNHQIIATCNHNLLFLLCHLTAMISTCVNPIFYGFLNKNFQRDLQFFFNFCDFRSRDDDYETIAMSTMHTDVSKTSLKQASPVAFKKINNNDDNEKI
NPY Y2 blocker = antagonists of human neuropeptide Y receptor Y2. inhibition, % at 2.7 µM. P49146. hit rate 0.99% among 140,000. NPY-Y2 expressing cells, antagonist mode;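 further: 0% = vehicle with agonist challenge and 100% = reference antagonist with challenge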
NPY Y1 blocker = blocks the human neuropeptide Y Y1 receptor | P25929 | HEK293-CNG Y1 cells, membrane potential fluorescence; NPY at EC95, then isoproterenol | inhibition, % at 3.6 µM | hit rate 1% among 200,000 | AID 1040;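 active means inhibition above the campaign mean inhibition of all tested compounds plus 3 SD, cut at about 20% in these data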;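 further: 0% = DMSO wells given NPY plus isoproterenol and 100% = isoproterenol alone without NPY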
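Material: HEK293 cells with Y1 receptor plus CNG channel; times: compound incubation 1 h at room temperature, readout 45 min post-stimulation; signal: fluorescence, membrane potential probe; read-out basis: fluorescence ratio normalized to % inhibition between controls; benchmarks: full-block control isoproterenol-only wells, zero-block control NPY plus isoproterenol wells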
Insulin prom inh = TRM-6 insulin promoter activity inhibition; hit rate 0.9% among 130,000; AID 1273; TRM-6 cells, insulin promoter-eGFP reporter, imaging; reporter expression induced with tamoxifen; inhibition, % at 2 µM;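 active means inhibition above the mean plus 3 SD, with well images judged a real hit on visual review, cut at about 60% in these data, passing the limit was not always enough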
RAM inhibit = inhibitors of the yeast RAM network; S. cerevisiae dse1pr::URA3 reporter, 5-FOA growth OD615, 2 d; analog-sensitive cbk1-as2 kinase mutant strain; inhibition, % at 50 µM; hit rate 1.8% among 190,000; AID 868;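 active means inhibition above a set limit, 3 SD over mean compound inhibition, cut at about 8.4% in these data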;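 further: 0% = DMSO-only wells with no growth and 100% = 10 µM 1-NA-PP1 full growth; inhibition rescues growth on 5-FOA so higher OD means more RAM inhibition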
NPY-Y1 ant conf = human NPY-Y1 antagonism, confirmation; shares compounds with NPY Y1 blocker; HEK293-CNG NPY-Y1, membrane potential fluorescence, cAMP; NPY challenge against isoproterenol-raised cAMP; inhibition, % at 3.6 µM; hit rate 21% among 1,200; AID 1254; in the data active means inhibition above about 20%;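 further: 0% = vehicle with agonist plus stimulus and 100% = stimulus alone without agonist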
NPY-Y2 antag ct = counter-screen for NPY-Y1 antagonists: human NPY-Y2 antagonism. shares compounds with NPY Y1 blocker. inhibition, % at 3.6 µM. HEK293 NPY-Y2 CNG membrane potential fluorescence; cells given NPY, then isoproterenol. hit rate 28% among 1,200. AID 1255;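 further: 0% = DMSO with agonist challenge and 100% = reference antagonist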
The depositor's hits bear a star; nt = no result given. This is a sample that favours compounds with a hit; in the whole collection about 3.8% have one here. Unless noted, no stated cut-off is given here; in the data, active means inhibition above about 17%; inactive means the rest.

SMILES	NPY2 pot ag	NPY-Y1 PAM-ag	NPY Y2 blocker	NPY Y1 blocker	Insulin prom inh	RAM inhibit	NPY-Y1 ant conf	NPY-Y2 antag ct
CN(C)c1cccc(C(=O)OCC(=O)Nc2ccccc2-c2ccccc2)c1	3	-15	4	2	nt	2	nt	nt
COC(=O)c1cc(=O)n(Cc2ccc3c(c2)OCO3)c(=Nc2ccc(F)cc2)s1	-10	-9	4	-3	nt	4	nt	nt
CSc1ccccc1NS(=O)(=O)c1ccccc1	1	-12	1	4	10	2	nt	nt
CN1CCc2c(sc3c2C(=O)NC(c2cccs2)N3)C1 (stereo not given)	2	-3	-1	-9	nt	1	nt	nt
CC(C)(C)c1ccc(CSc2nnc(-c3ccccn3)n2Cc2ccco2)cc1	-16	-16	16	21*	-16	4	7	13
Clc1ccccc1-c1nnc(-c2ccccc2Cl)o1	-4	-21	14	4	-62	5	nt	nt
O=C(NCCN1C(=O)S/C(=C\c2ccccc2F)C1=O)C1CCN(S(=O)(=O)c2cccs2)CC1	-4	3	15	20*	-45	3	9	10
O=C(Nc1ccc(C(F)(F)F)cc1Cl)c1ccc(Cn2cc(Br)cn2)o1	-23	-52	8	22*	45	8	7	8
CC(C)c1nn2c(N)c(/C=C3\C=Nc4ccccc43)c(=O)nc2s1	11	9	nt	nt	nt	nt	nt	nt
Cc1cc(C)nc(NS(=O)(=O)c2ccc(NC(=O)c3ccc4c(c3)OCCO4)cc2)n1	1	-1	nt	3	-5	1	nt	nt
Cc1cc(C)c(CN2CCN(Cc3ccc(C)o3)C(CCO)C2)c(-n2cccn2)c1 (stereo not given)	-19	-9	nt	29*	nt	1	8	7
Cc1ccc(OCC(=O)Nc2sc3c(c2C#N)CC(C)(C)NC3(C)C)cc1	-24	-38	nt	22*	nt	3	14	6
CC(C)CC(COCc1cccc(Cl)c1)N1CCN(C(=O)c2ccc(C(F)(F)F)cc2)CCC1=O (stereo not given)	-3	-9	13	27*	-50	5	14	7
O=C(COC(=O)Cc1ccc(Cl)cc1)Nc1ccccc1-c1ccccc1	-14	-24	5	5	nt	8	nt	nt
COc1ccc2c(c1)C(C)=CC(C)(C)N2S(=O)(=O)c1ccc(C)cc1	7	-1	nt	36*	-200	8	18	15
Cc1cc(=O)n2c(C(=O)Nc3ccc(C(=O)OC(C)C)cc3)c(C(=O)Nc3ccccc3)sc2n1	-48	-136	nt	25*	nt	2	35*	29*
Cc1ccc(Nc2c(-c3ccccc3O)nc3ncccn23)cc1	9	13	nt	nt	nt	nt	nt	nt
Cn1c(=O)c2c(ncn2Cc2nnc(N)s2)n(C)c1=O	5	-4	nt	0	nt	0	nt	nt
CCn1ncc(Br)c1C(=O)Nc1sc2c(c1C(=O)OC)CCC2	14	-18	5	10	17	nt	nt	nt
COc1ccc(OC)c(/C=c2\sc3nc(-c4cccs4)nn3c2=O)c1	-9	-32	5	20*	nt	4	3	2
CCN(CC)S(=O)(=O)c1cccc(NC(=O)c2ccc(C#N)cc2)c1	-23	-14	nt	22*	-7	5	-1	3
C=CCOc1ccc(Br)cc1/C=N/O	-9	-45	11	24*	-19	-2	12	7
Cc1cccc(N2CCN(C(=S)NCCc3ccccc3)CC2)c1C	1	-10	3	-1	18	5	nt	nt
CCOc1cccc2sc(N(CCN(CC)CC)C(=O)c3ccc(S(=O)(=O)N4CCCCC4)cc3)nc12	-7	-5	nt	26*	-25	0	4	5
Cc1cccn2c(CNCCCOc3cccnc3)c(C(=O)N3CCOCC3)nc12	-6	-5	nt	7	nt	1	nt	nt
SMILES	NPY2 pot ag	NPY-Y1 PAM-ag	NPY Y2 blocker	NPY Y1 blocker	Insulin prom inh	RAM inhibit	NPY-Y1 ant conf	NPY-Y2 antag ct
O=C(Nc1cccc(C(F)(F)F)c1)c1ccc(Cn2cc(Br)cn2)o1	-4	17	1	-1	-29	3	nt	nt
CCN(CC)CC(=O)Nc1sc2c(c1C(=O)c1ccccc1OC)CCC2	11	16	nt	23*	nt	1	13	2
COc1ccc(-c2nc(C#N)c(NCc3ccco3)o2)cc1	-2	-2	nt	-1	nt	-1	nt	nt
Cc1ccc(-n2cc(CNCCc3ncc(C)[nH]3)c(-c3ccc(F)cc3)n2)cc1	-21	-29	nt	27*	-7	0	12	25*
CCCCCCCCCn1c2c(c(=N)c3c1CCC3)CCCC2	-40	-78	nt	58*	-300	-1	102*	79*
CC(C)c1ccc2[nH]c(O)c(N=NC(=O)c3cccc(S(=O)(=O)Nc4ccc(Cl)cc4)c3)c2c1	18	5	nt	0	-78	7	nt	nt
CC(C)Oc1cccc(C(=O)C2CCCN(Cc3cnn(C(C)C)c3)C2)c1 (stereo not given)	-10	1	nt	4	nt	3	nt	nt
COC(=O)C1=C(N)Oc2cc(C)n(C)c(=O)c2C1c1ccc(Cl)cc1 (stereo not given)	7	14	1	4	-9	2	nt	nt
CCOC(=O)C[N+](C)(C)CCOC1CC2CCC1(C)C2(C)C (stereo not given)	-7	-28	nt	24*	nt	1	10	6
Cc1ccc(C(C)C)c(OCCCN(C)Cc2ccccc2)c1	-11	-28	12	32*	10	-1	12	18*
COc1cccc(-n2nnc3c(=O)n(Cc4ccccc4F)cnc32)c1	-10	-48	12	30*	-29	0	9	7
CCCCCc1ccc(OCCOCCn2c[n+](C)c3ccccc32)c(CCCCC)c1	-4	-38	nt	35*	-64	-2	42*	23*
COC(=O)[C@@]1(Cc2ccc(OC)cc2)[C@H]2c3cc(C(=O)N(C)C)n(Cc4ccc(OC(F)(F)F)cc4)c3C[C@H]2CN1C(=O)c1ccccc1	9	3	16	35*	30	6	14	6
O=C(COc1ccccc1F)N/N=C1\CCCc2ccccc21	1	13	3	1	nt	0	nt	nt
CCOC(=O)c1c(NC(=O)CN(CC)CC)sc2c1CCC2	3	-4	-1	4	nt	0	nt	nt
Cn1nc(C(F)(F)F)c(/C=N/OC(=O)c2ccc(Cl)cc2)c1Cl	-4	17	2	8	-4	5	nt	nt
CN1CCCN(C(=O)c2cc(-c3cccc4ccccc34)nc3ccccc23)CC1	-12	-6	nt	nt	nt	nt	nt	nt
